In ChEMBL document CHEMBL1145867, “Muraymycins, novel peptidoglycan biosynthesis inhibitors: synthesis and SAR of their analogues” (2003):
Values after ≈ are worked out from the molar mass of the structure shown. Active and inactive are the calls of the source. The rule behind the calls is not given here.

Key:
Morganella morganii = assay: In vitro antimicrobial activity against Morganella morganii GC 4531; format: functional
Method in brief: (§1)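 Broth microdilution per NCCLS guidance. Serial dilutions of each agent in microtiter plates are inoculated with each organism to 10⁵ CFU/mL and incubated 18–22 h at 35 C in ambient air. MIC is the lowest concentration giving complete growth inhibition, judged by the unaided eye.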

Klebsiella pneumoniae = assay: In vitro antimicrobial activity against Klebsiella pneumoniae GC 4534; format: functional; method in brief: as §1
[1] = The inhibitory activity of compound against MraY or MurG at 6.25 ug/mL; No Inhibition
[2] = The inhibitory activity of compound against MraY or MurG at 100 ug/mL;Inhibit
Pseudomonas aeruginosa [3] = assay: In vitro antimicrobial activity against Pseudomonas aeruginosa GC 4532; format: functional; method in brief: as §1
[4] = The inhibitory activity of compound against MraY or MurG at 12.5 ug/mL; No Inhibition
Enterococcus sp. = assay: In vitro antimicrobial activity against Enterococci; format: functional; method in brief: as §1
Staphylococcus sp. [5] = assay: In vitro antimicrobial activity against CNS GC 4538; format: functional; method in brief: as §1
Staphylococcus sp. [6] = assay: In vitro antimicrobial activity against CNS GC 4547; format: functional; method in brief: as §1
Staphylococcus aureus [7] = assay: In vitro antimicrobial activity against Staphylococcu aureus GC 4536; format: functional; method in brief: as §1
Staphylococcus aureus [8] = assay: In vitro antimicrobial activity against Staphylococcu aureus GC 2216; format: functional; method in brief: as §1
Bacteria = assay: In vitro antimicrobial activity against gram-negative organisms (10); format: functional; method in brief: as §1
Escherichia coli [9] = assay: In vitro antimicrobial activity against Escherichia coli GC 4560; format: functional; method in brief: as §1
Enterococcus faecalis [10] = assay: In vitro antimicrobial activity against Enterococcus faecalis GC 842; format: functional; method in brief: as §1
Escherichia coli [11] = assay: In vitro antimicrobial activity against Escherichia coli GC 4559; format: functional; method in brief: as §1
Staphylococcus sp. [12] = assay: In vitro antimicrobial activity against Staphylococci; format: functional, staphyl ococcus species; method in brief: as §1
Candida albicans = assay: In vitro antimicrobial activity against Candida albicans GC 3066; format: functional; method in brief: as §1
[13] = The inhibitory activity of compound against MraY or MurG at 50 ug/mL; Inhibit
[14] = The inhibitory activity of compound against MraY or MurG at 25 ug/mL; No Inhibition
Enterococcus faecalis [15] = assay: In vitro antimicrobial activity against Enterococcus faecalis GC 4555; format: functional; method in brief: as §1
Pseudomonas aeruginosa [16] = assay: In vitro antimicrobial activity against Pseudomonas aeruginosa GC 2214; format: functional; method in brief: as §1
Staphylococcus aureus [17] = assay: In vitro antimicrobial activity against Staphylococcu aureus GC 1131; format: functional
Method in brief: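 Broth dilution per NCCLS recommendations. Serial dilutions in microtiter plates inoculated to 10⁵ CFU/mL, then incubated 18–22 h at 35 C in ambient air. MIC taken as the lowest concentration giving complete growth inhibition by unaided eye.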

Serratia marcescens [18] = assay: In vitro antimicrobial activity against Serratia marcescens GC 4077; format: functional; method in brief: as §1
Escherichia coli [19] = assay: In vitro antimicrobial activity against Escherichia coli GC 3226; format: functional; method in brief: as §1
Enterococcus faecalis [20] = assay: In vitro antimicrobial activity against Enterococcus faecalis GC 2242; format: functional; method in brief: as §1
Escherichia coli [21] = assay: In vitro antimicrobial activity against Escherichia coli GC 2214; format: functional; method in brief: as §1
Enterobacter cloacae = assay: In vitro antimicrobial activity against Enterobacter cloacae GC 3783; format: functional; method in brief: as §1
[22] = The inhibitory activity of compound against MraY or MurG at 25 ug/mL; Inhibit
Serratia marcescens [23] = assay: In vitro antimicrobial activity against In vitro antimicrobial activity against Serratia marcescens GC 4077
[24] = The inhibitory activity of compound against MraY or MurG at 100 ug/mL; Inhibit
[25] = The inhibitory activity of compound against MraY or MurG at 12.5 ug/mL; Inhibit
Staphylococcus aureus [26] = assay: In vitro antimicrobial activity against Staphylococcus aureus GC 1131; format: functional; method in brief: as §1
Staphylococcus aureus [27] = assay: In vitro antimicrobial activity against Staphylococcus aureus GC 2216; format: functional; method in brief: as §1
Staphylococcus aureus [28] = assay: In vitro antimicrobial activity against Staphylococcus aureus GC 4536; format: functional; method in brief: as §1
Staphylococcus sp. [29] = assay: In vitro antimicrobial activity against Coagulase-negative staphylococcus GC 4538; format: functional; method in brief: as §1
[30] = Staphylococcus sp., read-out: MIC

Inhibitory activity [4]	MIC (Bacteria)	Compound	MIC (Klebsiella pneumoniae)	Inhibitory activity [1]	MIC (Pseudomonas aeruginosa [3])	MIC (Enterococcus sp.)	MIC (Staphylococcus sp. [5])	MIC (Staphylococcus sp. [5]; [30])	MIC (Staphylococcus sp. [6])	MIC (Staphylococcus aureus [7])	MIC (Staphylococcus aureus [8])	MIC (Escherichia coli [9])	MIC (Enterococcus faecalis [10])	MIC (Escherichia coli [11])	MIC (Staphylococcus sp. [12])	MIC (Candida albicans)	Inhibitory activity [13]	MIC (Enterococcus faecalis [15])	MIC (Pseudomonas aeruginosa [16])	MIC (Enterococcus faecalis [20])	also measured
inactive	> 128 µg/mL	COc1ccc(Cn2c(=O)ccn([C@@H]3OC([C@H](O)[C@H](NCCCNC(=O)[C@H](N)CC(C)C)C(=O)OC(C)(C)C)[C@@H](O[Si](C)(C)C(C)(C)C)[C@H]3O[Si](C)(C)C(C)(C)C)c2=O)cc1 (some centres not stated)		inactive		4 µg/mL (≈ 4.48 µM)									4 µg/mL (≈ 4.48 µM)		Inhibit				Inhibitory activity [2]: Inhibit; Inhibitory activity [22]: Inhibit
inactive	64 µg/mL (≈ 75.3 µM)	COc1ccc(Cn2c(=O)ccn([C@@H]3OC([C@H](O)[C@H](NCCCNC(=O)[C@@H](C)N)C(=O)OC(C)(C)C)[C@@H](O[Si](C)(C)C(C)(C)C)[C@H]3O[Si](C)(C)C(C)(C)C)c2=O)cc1 (some centres not stated)	128 µg/mL (≈ 151 µM)	inactive	128 µg/mL (≈ 151 µM)	4 µg/mL (≈ 4.7 µM)	8 µg/mL (≈ 9.41 µM)	4 µg/mL (≈ 4.7 µM)	4 µg/mL (≈ 4.7 µM)	4 µg/mL (≈ 4.7 µM)	8 µg/mL (≈ 9.41 µM)	128 µg/mL (≈ 151 µM)	4 µg/mL (≈ 4.7 µM)	128 µg/mL (≈ 151 µM)	4 µg/mL (≈ 4.7 µM)	128 µg/mL (≈ 151 µM)	Inhibit	8 µg/mL (≈ 9.41 µM)	128 µg/mL (≈ 151 µM)	4 µg/mL (≈ 4.7 µM)	Inhibitory activity [14]: inactive; MIC (Staphylococcus aureus [17]): 4 µg/mL (≈ 4.7 µM); MIC (Serratia marcescens [23]): 128 µg/mL (≈ 151 µM); MIC (Serratia marcescens [18]): 128 µg/mL (≈ 151 µM); MIC (Escherichia coli [19]): 128 µg/mL (≈ 151 µM); Inhibitory activity [24]: Inhibit; MIC (Escherichia coli [21]): 128 µg/mL (≈ 151 µM); MIC (Enterobacter cloacae): 128 µg/mL (≈ 151 µM)
	8 µg/mL (≈ 6.66 µM)	COC1C(O)[C@@H](OC(C(NCCCNC(=O)[C@H](NC(=O)[C@@H](NC(=O)N[C@H](C(=O)O)C(C)C)C2CCN=C(N)N2)C(OC(=O)CCCCCCCCCCCN(O)C(=N)N)C(C)C)C(=O)O)[C@H]2O[C@@H](n3ccc(=O)[nH]c3=O)[C@H](O)[C@@H]2O)O[C@H]1CN (some centres not stated)						1 µg/mL (≈ 0.832 µM)	8 µg/mL (≈ 6.66 µM)				4 µg/mL (≈ 3.33 µM)					16 µg/mL (≈ 13.3 µM)		32 µg/mL (≈ 26.6 µM)	MIC (Staphylococcus aureus [26]): 4 µg/mL (≈ 3.33 µM); MIC (Staphylococcus aureus [27]): 8 µg/mL (≈ 6.66 µM); MIC (Staphylococcus aureus [28]): 4 µg/mL (≈ 3.33 µM); MIC (Staphylococcus sp. [29]): 2 µg/mL (≈ 1.66 µM)

Compound	Inhibitory activity [4]	MIC (Bacteria)	MIC (Klebsiella pneumoniae)	Inhibitory activity [1]	MIC (Pseudomonas aeruginosa [3])	MIC (Enterococcus sp.)	MIC (Staphylococcus sp. [5])	MIC (Staphylococcus sp. [5]; [30])	MIC (Staphylococcus sp. [6])	MIC (Staphylococcus aureus [7])	MIC (Staphylococcus aureus [8])	MIC (Escherichia coli [9])	MIC (Enterococcus faecalis [10])	MIC (Escherichia coli [11])	MIC (Staphylococcus sp. [12])	MIC (Candida albicans)	Inhibitory activity [13]	MIC (Enterococcus faecalis [15])	MIC (Pseudomonas aeruginosa [16])	MIC (Enterococcus faecalis [20])	also measured
COc1ccc(Cn2c(=O)ccn([C@@H]3OC([C@H](O)[C@H](NCCCNC(=O)[C@H](N)C(O)C(C)C)C(=O)OC(C)(C)C)[C@@H](O[Si](C)(C)C(C)(C)C)[C@H]3O[Si](C)(C)C(C)(C)C)c2=O)cc1 (some centres not stated)	inactive	> 128 µg/mL	> 128 µg/mL	inactive	> 128 µg/mL	128 µg/mL (≈ 141 µM)	4 µg/mL (≈ 4.4 µM)	4 µg/mL (≈ 4.4 µM)	16 µg/mL (≈ 17.6 µM)	16 µg/mL (≈ 17.6 µM)	4 µg/mL (≈ 4.4 µM)	> 128 µg/mL	8 µg/mL (≈ 8.81 µM)	> 128 µg/mL	4 µg/mL (≈ 4.4 µM)	> 128 µg/mL	Inhibit	4 µg/mL (≈ 4.4 µM)	> 128 µg/mL	4 µg/mL (≈ 4.4 µM)	MIC (Morganella morganii): > 128 µg/mL; Inhibitory activity [2]: Inhibit; Inhibitory activity [14]: inactive; MIC (Staphylococcus aureus [17]): 4 µg/mL (≈ 4.4 µM); MIC (Serratia marcescens [18]): > 128 µg/mL; MIC (Escherichia coli [19]): > 128 µg/mL; MIC (Escherichia coli [21]): > 128 µg/mL; MIC (Enterobacter cloacae): > 128 µg/mL
CC(C)C(O)[C@@H](N)C(=O)NCCCN[C@H](C(=O)OC(C)(C)C)[C@@H](O)C1O[C@@H](n2ccc(=O)[nH]c2=O)[C@H](O[Si](C)(C)C(C)(C)C)[C@@H]1O[Si](C)(C)C(C)(C)C (some centres not stated)		> 128 µg/mL	128 µg/mL (≈ 162 µM)	inactive	128 µg/mL (≈ 162 µM)	2 µg/mL (≈ 2.54 µM)	2 µg/mL (≈ 2.54 µM)	1 µg/mL (≈ 1.27 µM)	2 µg/mL (≈ 2.54 µM)	1 µg/mL (≈ 1.27 µM)	2 µg/mL (≈ 2.54 µM)	32 µg/mL (≈ 40.6 µM)	2 µg/mL (≈ 2.54 µM)	> 128 µg/mL	1 µg/mL (≈ 1.27 µM)	32 µg/mL (≈ 40.6 µM)	Inhibit	2 µg/mL (≈ 2.54 µM)	> 128 µg/mL	2 µg/mL (≈ 2.54 µM)	MIC (Morganella morganii): 128 µg/mL (≈ 162 µM); Inhibitory activity [25]: Inhibit; Inhibitory activity [22]: Inhibit; MIC (Staphylococcus aureus [17]): 1 µg/mL (≈ 1.27 µM); MIC (Serratia marcescens [18]): 128 µg/mL (≈ 162 µM); MIC (Escherichia coli [19]): > 128 µg/mL; Inhibitory activity [24]: Inhibit; MIC (Escherichia coli [21]): 128 µg/mL (≈ 162 µM); MIC (Enterobacter cloacae): 128 µg/mL (≈ 162 µM)
